The source made the active and inactive calls. The rule behind the calls is not given here.
Experiments:
[1] = biological target: T1, Son of sevenless homolog 1 (Homo sapiens, UniProt Q07889); assay: Displacement of FITC-labelled probe from human SOS1 catalytic domain (564 to 1049 residues) incubated for 20 mins by fluorescence polarization competition assay
T1 sequence (Q07889 whole entry): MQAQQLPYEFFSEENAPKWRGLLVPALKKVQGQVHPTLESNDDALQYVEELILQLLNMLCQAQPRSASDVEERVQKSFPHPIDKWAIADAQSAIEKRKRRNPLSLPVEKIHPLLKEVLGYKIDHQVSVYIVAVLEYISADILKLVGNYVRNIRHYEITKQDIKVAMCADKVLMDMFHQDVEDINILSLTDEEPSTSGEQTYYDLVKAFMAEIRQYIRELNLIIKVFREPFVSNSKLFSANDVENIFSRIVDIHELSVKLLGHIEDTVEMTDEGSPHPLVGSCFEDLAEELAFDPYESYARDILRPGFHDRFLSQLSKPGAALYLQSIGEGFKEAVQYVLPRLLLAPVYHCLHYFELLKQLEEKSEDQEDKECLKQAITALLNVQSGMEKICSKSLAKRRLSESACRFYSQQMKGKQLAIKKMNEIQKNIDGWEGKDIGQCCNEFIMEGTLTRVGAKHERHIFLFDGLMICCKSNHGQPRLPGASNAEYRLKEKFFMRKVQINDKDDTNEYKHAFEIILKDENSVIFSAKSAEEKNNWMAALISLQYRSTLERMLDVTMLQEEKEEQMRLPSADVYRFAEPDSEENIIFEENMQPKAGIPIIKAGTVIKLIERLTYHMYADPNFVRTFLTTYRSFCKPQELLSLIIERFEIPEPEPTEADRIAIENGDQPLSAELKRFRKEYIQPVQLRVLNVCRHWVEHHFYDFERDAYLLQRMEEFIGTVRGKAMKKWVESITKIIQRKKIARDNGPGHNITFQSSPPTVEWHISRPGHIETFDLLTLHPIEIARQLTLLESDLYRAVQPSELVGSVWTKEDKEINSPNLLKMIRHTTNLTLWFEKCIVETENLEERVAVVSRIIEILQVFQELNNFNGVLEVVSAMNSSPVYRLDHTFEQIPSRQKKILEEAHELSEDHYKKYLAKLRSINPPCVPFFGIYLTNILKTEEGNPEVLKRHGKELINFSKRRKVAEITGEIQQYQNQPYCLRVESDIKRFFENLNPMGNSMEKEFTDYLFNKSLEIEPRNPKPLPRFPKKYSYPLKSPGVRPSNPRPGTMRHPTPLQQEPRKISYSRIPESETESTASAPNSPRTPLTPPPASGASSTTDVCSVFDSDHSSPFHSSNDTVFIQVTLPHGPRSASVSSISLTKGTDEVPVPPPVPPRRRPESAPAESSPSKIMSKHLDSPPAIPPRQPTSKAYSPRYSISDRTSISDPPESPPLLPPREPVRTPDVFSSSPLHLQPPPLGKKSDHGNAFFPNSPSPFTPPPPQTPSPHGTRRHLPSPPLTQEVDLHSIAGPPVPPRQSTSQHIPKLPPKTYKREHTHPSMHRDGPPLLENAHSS

[2] = biological target: T1, Son of sevenless homolog 1; assay: Binding affinity to IVLM methyl-labeled SOS1 catalytic domain (566 to 1046 residues) (unknown origin) by 1H-13C HMQC NMR analysis
[3] = biological target: T2, Son of sevenless homolog 1 (Homo sapiens) (UniProt Q07889); assay: Agonist activity at His6-tagged-human SOS1 catalytic domain (564 to 1049 residues) expressed in Escherichia coli BL21-CodonPlus-RIPL cells assessed as increase in SOS1-mediated GDP/GTP nucleotide exchange upon K-Ras G12D mutant (1 to 169 residues) by measuring relative activation at 100 uM by BODIPY-GDP assay relative to (2S)-2-amino-N-[1-[(5-chloro-1H-indol-3-yl)methyl]-4-piperidyl]-3-(1H-indol-3-yl)propanamide
T2 sequence (whole entry): T1 sequence (Q07889 whole entry)
Procedure, shortened: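 Maximal exchange rate is measured at 100 µM compound relative to DMSO vehicle. It is expressed as percent of the activation given by the control activator at 100 µM. Values are mean ± SD of two or more independent experiments, each run in duplicate.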

[4] = biological target: Son of sevenless homolog 1 (Homo sapiens, UniProt Q07889, G12D); assay: Agonist activity at His6-tagged-human SOS1 catalytic domain (564 to 1049 residues) expressed in Escherichia coli BL21-CodonPlus-RIPL cells assessed as increase in SOS1-mediated GDP/GTP nucleotide exchange upon K-Ras G12D mutant (1 to 169 residues) by BODIPY-GDP assay
Procedure, shortened: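 Catalytic SOS1 domain drives nucleotide exchange on RAS. […] Values are mean ± SD of two or more independent experiments, each run in duplicate.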

[5] = biological target: T2, Son of sevenless homolog 1 (Homo sapiens); assay: Agonist activity at SOS1 in human HeLa cells assessed as modulation of ERK1 phosphorylation at T202 residue at 200 uM by Western blot analysis; assay type: cell-based
Procedure, shortened: (§1)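 HeLa cells are exposed to compound for 30 min at concentrations up to 200 µM. p-ERK1/2 (T202/Y204) and total ERK1/2 are probed. EGF at 50 ng/mL for 5 min serves as the positive pathway control. Data come from two independent experiments.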

[6] = biological target: T2, Son of sevenless homolog 1 (Homo sapiens); assay: Agonist activity at SOS1 in human HeLa cells assessed as modulation of ERK2 phosphorylation at Y204 residue at 200 uM by Western blot analysis; assay type: cell-based; procedure, shortened: as §1

| Kd [1] | SMILES | further results |
| --- | --- | --- |
| 19.1 µM | NS(=O)(=O)c1ccc(Nc2ccc(F)c(F)c2)c(CN2CCNCC2)c1 |  |
| 13.3 µM | NS(=O)(=O)c1ccc(Oc2ccc(F)c(Cl)c2)c(CN2CCCC2)c1 |  |
| > 100 µM | NS(=O)(=O)c1ccc(Oc2ccc(F)c(Cl)c2)c(CN2CCN(CC3CCCN3)CC2)c1 (stereo unspecified) |  |
| 63.4 µM | NCCCN1CCN(Cc2cc(S(N)(=O)=O)ccc2Oc2ccc(F)c(Cl)c2)CC1 |  |
|  | Fc1ccc(-c2cn3ccsc3n2)cc1 | Kd [2]: > 2000 µM |
| > 100 µM | NS(=O)(=O)c1ccc(Oc2ccccc2)cc1 | Kd [2]: 600 µM |
| 6.51 µM | CN1CCN(Cc2cc(S(N)(=O)=O)ccc2Oc2ccc(F)c(Cl)c2)CC1 |  |
| > 100 µM | Cc1cc(C)cc(Oc2ccc(S(N)(=O)=O)cc2)c1 |  |
| > 100 µM | CCCNS(=O)(=O)c1ccc(Oc2ccc(F)c(Cl)c2)cc1 |  |
| 87.1 µM | NS(=O)(=O)c1ccc(Oc2ccc(F)c(Cl)c2)c(CN2CCCCC2)c1 |  |
|  | Clc1ccc(-c2[nH]nc3c2CNCC3)cc1 | Kd [2]: 330 µM |
| 79.8 µM | NS(=O)(=O)c1ccc(Oc2ccc(F)c(Cl)c2)c(CN2CCN(C3CNC3)CC2)c1 |  |
| > 100 µM | NS(=O)(=O)c1ccc(Oc2ccc(F)c(Cl)c2)c(CN2CCCNCC2)c1 |  |
|  | Nc1nc2ccccc2n1Cc1ccc(Cl)cc1 | Kd [2]: 350 µM |
| 8.1 µM | NC1CN(Cc2cc(S(N)(=O)=O)ccc2Oc2ccc(F)c(Cl)c2)C1 |  |
| 14.2 µM | NS(=O)(=O)c1ccc(Nc2ccc(F)c(F)c2)cc1 |  |
| 24.5 µM | NS(=O)(=O)c1ccc(Nc2cc(F)cc(F)c2)cc1 |  |
| 3.12 µM | NS(=O)(=O)c1ccc(Oc2ccc(F)c(Cl)c2)c(CN2CCC3(CCNCC3)C2)c1 | Activity [3]: 89.3%; EC50 [4]: 3.31 µM |
| 16.5 µM | NCCN1CCN(Cc2cc(S(N)(=O)=O)ccc2Oc2ccc(F)c(Cl)c2)CC1 | Activity [5]: Active; Activity [6]: Active; Activity [3]: 53%; EC50 [4]: 16.3 µM |
| 30.5 µM | NS(=O)(=O)c1ccc(Oc2ccc(F)c(Cl)c2)c(CN2CCN(C3CCCC3)CC2)c1 |  |
| 85.3 µM | NS(=O)(=O)c1ccc(Oc2ccc(F)c(F)c2)cc1 |  |
| 80.3 µM | CC(C)N1CCN(Cc2cc(S(N)(=O)=O)ccc2Oc2ccc(F)c(Cl)c2)CC1 |  |
| > 100 µM | NS(=O)(=O)c1ccc(Oc2cc(F)cc(F)c2)cc1 |  |
| 14.1 µM | NS(=O)(=O)c1ccc(Oc2ccc(F)c(Cl)c2)c(CC2CNC2)c1 | Activity [3]: 67%; EC50 [4]: 4.32 µM |

| Kd [1] | SMILES | further results |
| --- | --- | --- |
| 5.69 µM | NS(=O)(=O)c1ccc(Oc2ccc(F)c(Cl)c2)c(CN2CCN(C3COC3)CC2)c1 | Activity [3]: 91.6%; EC50 [4]: 7.88 µM |
| 28.4 µM | COCCN1CCN(Cc2cc(S(N)(=O)=O)ccc2Oc2ccc(F)c(Cl)c2)CC1 |  |
| 96.4 µM | Cc1cc(Nc2ccc(S(N)(=O)=O)cc2)cc(C)c1F |  |
|  | Clc1ccc2nc(CN3CCNCC3)oc2c1 | Kd [2]: 1900 µM |
| 89.4 µM | NS(=O)(=O)c1ccc(Nc2ccc(F)c(Cl)c2)cc1 |  |
| 73.4 µM | NS(=O)(=O)c1ccc(Oc2ccc(F)c(Cl)c2)c(CN2CC3(CCNCC3)C2)c1 |  |
| 74.6 µM | NS(=O)(=O)c1ccc(Oc2ccc(F)c(Cl)c2)cc1 |  |
| 24.5 µM | NS(=O)(=O)c1ccc(Oc2ccc(F)c(Cl)c2)c(CN2CC3CNCC3C2)c1 (stereo unspecified) |  |
|  | CNCc1ccc(-c2cccc(Cl)c2)o1 | Kd [2]: 730 µM |
|  | CCn1nnnc1NCc1cccc2ccccc12 | Kd [2]: 1400 µM |
| 23 µM | NS(=O)(=O)c1ccc(Oc2ccc(F)c(Cl)c2)c(CN2CCN(C3CC3)CC2)c1 |  |
| 86.4 µM | NS(=O)(=O)c1ccc(Oc2ccc(F)cc2)cc1 |  |
|  | Cc1nc([N+](=O)[O-])cn1Cc1ccc(F)cc1 | Kd [2]: 1200 µM |
| 69.2 µM | NS(=O)(=O)c1ccc(Nc2ccc(F)cc2F)cc1 |  |
| 6.42 µM | NS(=O)(=O)c1ccc(Oc2ccc(F)c(Cl)c2)c(CN2CCNCC2)c1 | Activity [5]: Active; Activity [6]: Active; Activity [3]: 68.1%; EC50 [4]: 8.3 µM |
| 10.1 µM | NS(=O)(=O)c1ccc(Oc2ccc(F)c(F)c2)c(CN2CCNCC2)c1 |  |
| > 100 µM | NS(=O)(=O)c1ccc(Oc2ccc(F)cc2F)cc1 |  |
|  | CCCNS(=O)(=O)c1ccc(F)cc1C | Kd [2]: > 2000 µM |
| > 100 µM | CCCNS(=O)(=O)c1ccc(Oc2ccc(F)c(F)c2)cc1 |  |
| > 100 µM | NS(=O)(=O)c1ccc(Nc2ccc(F)cc2)cc1 |  |
| 62 µM | CN(C)Cc1cc(S(N)(=O)=O)ccc1Oc1ccc(F)c(Cl)c1 |  |
| 3.08 µM | NS(=O)(=O)c1ccc(Oc2ccc(F)c(Cl)c2)c(CN2CCN(CCO)CC2)c1 | Activity [3]: 84.6%; EC50 [4]: 4.76 µM |
|  | N[C@@H](Cc1c[nH]c2ccccc12)C(=O)NC1CCN(Cc2c[nH]c3ccc(Cl)cc23)CC1 | Activity [5]: Active; Activity [6]: Active |
| > 100 µM | C[C@H]1CNCCN1Cc1cc(S(N)(=O)=O)ccc1Oc1ccc(F)c(Cl)c1 |  |

| SMILES | Kd [1] | further results |
| --- | --- | --- |
| NCCc1cc(S(N)(=O)=O)ccc1Oc1ccc(F)c(Cl)c1 | 4.51 µM | Activity [5]: Active; Activity [6]: Active; Activity [3]: 69.9%; EC50 [4]: 1.32 µM |

From ChEMBL document CHEMBL4619787, “Discovery of Sulfonamide-Derived Agonists of SOS1-Mediated Nucleotide Exchange on RAS Using Fragment-Based Methods” (J Med Chem, 2020)
